The assay addresses T1, RNF2 (Homo sapiens, UniProt Q99496).
T1 sequence (Q99496 2-336): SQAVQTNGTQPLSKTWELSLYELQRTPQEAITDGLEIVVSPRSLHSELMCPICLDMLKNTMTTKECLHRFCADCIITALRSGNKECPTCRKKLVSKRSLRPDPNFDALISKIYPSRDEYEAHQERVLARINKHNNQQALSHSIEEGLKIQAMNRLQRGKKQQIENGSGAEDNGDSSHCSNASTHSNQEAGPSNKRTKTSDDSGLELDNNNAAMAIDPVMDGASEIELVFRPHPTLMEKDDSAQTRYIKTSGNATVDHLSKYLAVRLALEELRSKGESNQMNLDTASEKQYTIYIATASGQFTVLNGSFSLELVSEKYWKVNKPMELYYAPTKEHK
In kind it is cell-based. The gist of the method: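 RNF2-PRC1 complex immunoprecipitated from PC3 cells, washed, then preincubated with test compound for 30 min at 4 °C. Products run on SDS-PAGE and immunoblotted with anti-H2A. In cells, histones acid-extracted (0.4N H2SO4) from nuclear extracts and probed for H2A/H2AUb.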

pIC50: −log10 of the molar value.

On to GW-516 [compound 4], for which the pIC50 was approximately 6.33.

Broadly, the pIC50 is the IC50 on a negative log10 scale, so that one unit is a factor of ten. A high value points to a low IC50.

For the origin of these results see article PMC7210785 (Cancer cell, 2019).
